Results taken from ChEMBL document CHEMBL3244396, “Synthesis and antileukemic activity of 5-substituted 2,3-dihydro-6,7-bis(hydroxymethyl)-1H-pyrrolizine diesters” (J Med Chem, 1977).

Assays:
P388 [1] = test: Antitumor activity against mouse P388 cells allografted in male CDF1 mouse assessed as disease cures by measuring 30-days host survival at 6.25 mg/kg, ip administered daily for 9 days as Klucel suspension starting 24 hrs after tumor inoculation relative to control; type: functional; conditions: route intraperitoneal
How it was run: (§1)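 P388 leukemia given as an ascitic fluid cell inoculum, ip, to mice of the strain and sex in each line. Nine daily ip doses were given in a Klucel (hydroxypropylcellulose) suspension, starting 24 h after inoculation. Read-out is median survival time as %T/C, with >125 taken as significant; a "cure" means 30-day survival.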

L1210 [2] = test: Antileukemic activity against mouse L1210 cells allografted in female BDF1 mouse assessed as change in body weight at 200 mg/kg, ip administered daily for 9 days as Klucel suspension starting 24 hrs after tumor inoculation; type: functional; conditions: route intraperitoneal
How it was run: (§2)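 Ascitic fluid carrying L1210 cells was inoculated ip. Compound was given ip as a Klucel (hydroxypropylcellulose) suspension in nine daily doses, starting 24 h after inoculation. Body-weight difference (treated minus control) was recorded on day 5. Survival was scored as %T/C of mean survival time.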

P388 [3] = test: Antitumor activity against mouse P388 cells allografted in female BDF1 mouse assessed as disease cures by measuring 30-days host survival at 12.5 mg/kg, ip administered daily for 9 days as Klucel suspension starting 24 hrs after tumor inoculation relative to control; type: functional; conditions: route intraperitoneal; how it was run: as §1
L1210 [4] = test: Antileukemic activity against mouse L1210 cells allografted in female BDF1 mouse assessed as host mean survival time at 50 mg/kg, ip administered daily for 9 days as Klucel suspension starting 24 hrs after tumor inoculation relative to control; type: functional; conditions: route intraperitoneal
How it was run: (§3)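 L1210 leukemia given as an ascitic fluid cell inoculum, ip, to mice of the strain and sex in each line. Test material was given ip for nine daily doses starting 24 h after inoculation, in a Klucel (hydroxypropylcellulose) suspension. Read-out is mean survival time as %T/C versus controls, with >125 taken as significant.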

P388 [5] = test: Antitumor activity against mouse P388 cells allografted in female BDF1 mouse assessed as change in body weight at 25 mg/kg, ip administered daily for 9 days as Klucel suspension starting 24 hrs after tumor inoculation; type: functional; conditions: route intraperitoneal
How it was run: (§4)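 Ascitic fluid carrying P388 cells was inoculated ip. Compound was given ip in nine daily doses, starting 24 h after inoculation, in Klucel (hydroxypropylcellulose) suspension or in saline with Tween-80. Body-weight difference (treated minus control) was recorded on day 5. Survival was scored as %T/C of median survival time, and 30-day survival counted as cure.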

[6] = Cytotoxicity against human 9KB cells treated as ethanol solution; type: functional; conditions: read-out: ED50 (the source's name)
How it was run: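 Compound applied as an ethanol solution; activity read out as ED50 under the general screening protocol.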

P388 [7] = test: Antitumor activity against mouse P388 cells allografted in male CDF1 mouse assessed as disease cures by measuring 30-days host survival at 50 mg/kg, ip administered daily for 9 days as Klucel suspension starting 24 hrs after tumor inoculation relative to control; type: functional; conditions: route intraperitoneal; how it was run: as §1
P388 [8] = test: Antitumor activity against mouse P388 cells allografted in male CDF1 mouse assessed as change in body weight at 25 mg/kg, ip administered daily for 9 days as Klucel suspension starting 24 hrs after tumor inoculation; type: functional; conditions: route intraperitoneal; how it was run: as §4
Mus musculus [9] = test: Toxicity in female BDF1 mouse allografted with mouse L1210 cells assessed as animal survival at 50 mg/kg, ip administered daily for 9 days as Klucel suspension starting 24 hrs after tumor inoculation measured on fifth day; type: organism-based; set-up: dose 50 mg/kg, route intraperitoneal; conditions: in vivo
How it was run: (§5)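 L1210 leukemia passaged as ascitic fluid and inoculated ip. Test agent given ip as a Klucel (hydroxypropylcellulose) suspension, nine daily doses starting 24 h after tumor inoculation. Acute toxicity read as toxicity-day survivors per group (out of 6), recorded on day 5. Animal weight difference T − C was also recorded. Follows NCI screening protocols.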

L1210 [10] = test: Antileukemic activity against mouse L1210 cells allografted in female BDF1 mouse assessed as change in body weight at 100 mg/kg, ip administered daily for 9 days as Klucel suspension starting 24 hrs after tumor inoculation; type: functional; conditions: route intraperitoneal; how it was run: as §2
Mus musculus [11] = test: Toxicity in male CDF1 mouse allografted with mouse P388 cells assessed as animal survival at 25 mg/kg, ip administered daily for 9 days as Klucel suspension starting 24 hrs after tumor inoculation; type: organism-based; set-up: dose 25 mg/kg, route intraperitoneal; conditions: in vivo
How it was run: (§6)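 P-388 leukemia ascitic fluid inoculated ip. Compound given ip as a suspension in Klucel (hydroxypropylcellulose), once daily for nine doses beginning 24 h post-inoculation. Acute toxicity assessed as toxicity-day survivors per group. Survival was followed up to 30 days, with 30-day survival counted as "cure". Follows NCI screening protocols.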

P388 [12] = test: Antitumor activity against mouse P388 cells allografted in male CDF1 mouse assessed as change in body weight at 50 mg/kg, ip administered daily for 9 days as Klucel suspension starting 24 hrs after tumor inoculation; type: functional; conditions: route intraperitoneal; how it was run: as §4
P388 [13] = test: Antitumor activity against mouse P388 cells allografted in male CDF1 mouse assessed as disease cures by measuring 30-days host survival at 25 mg/kg, ip administered daily for 9 days as Klucel suspension starting 24 hrs after tumor inoculation relative to control; type: functional; conditions: route intraperitoneal; how it was run: as §1
Mus musculus [14] = test: Toxicity in female BDF1 mouse allografted with mouse P388 cells assessed as animal survival at 25 mg/kg, ip administered daily for 9 days as Klucel suspension starting 24 hrs after tumor inoculation; type: organism-based; set-up: dose 25 mg/kg, route intraperitoneal; conditions: in vivo; how it was run: as §6
P388 [15] = test: Antitumor activity against mouse P388 cells allografted in male CDF1 mouse assessed as disease cures by measuring 30-days host survival at 12.5 mg/kg, ip administered daily for 9 days as Klucel suspension starting 24 hrs after tumor inoculation relative to control; type: functional; conditions: route intraperitoneal; how it was run: as §1
P388 [16] = test: Antitumor activity against mouse P388 cells allografted in female CDF1 mouse assessed as disease cures by measuring 30-days host survival at 100 mg/kg, ip administered daily for 9 days as Klucel suspension starting 24 hrs after tumor inoculation relative to control; type: functional; conditions: route intraperitoneal; how it was run: as §1
Mus musculus [17] = test: Toxicity in male CDF1 mouse allografted with mouse P388 cells assessed as animal survival at 12.5 mg/kg, ip administered daily for 9 days as Klucel suspension starting 24 hrs after tumor inoculation; type: organism-based; set-up: dose 12.5 mg/kg, route intraperitoneal; conditions: in vivo; how it was run: as §6
Mus musculus [18] = test: Toxicity in female BDF1 mouse allografted with mouse L1210 cells assessed as animal survival at 200 mg/kg, ip administered daily for 9 days as Klucel suspension starting 24 hrs after tumor inoculation measured on fifth day; type: organism-based; set-up: dose 200 mg/kg, route intraperitoneal; conditions: in vivo; how it was run: as §5
L1210 [19] = test: Antileukemic activity against mouse L1210 cells allografted in female BDF1 mouse assessed as host mean survival time at 100 mg/kg, ip administered daily for 9 days as Klucel suspension starting 24 hrs after tumor inoculation relative to control; type: functional; conditions: route intraperitoneal; how it was run: as §3
Mus musculus [20] = test: Toxicity in female BDF1 mouse allografted with mouse P388 cells assessed as animal survival at 12.5 mg/kg, ip administered daily for 9 days as Klucel suspension starting 24 hrs after tumor inoculation; type: organism-based; set-up: dose 12.5 mg/kg, route intraperitoneal; conditions: in vivo; how it was run: as §6
P388 [21] = test: Antitumor activity against mouse P388 cells allografted in male CDF1 mouse assessed as change in body weight at 6.25 mg/kg, ip administered daily for 9 days as Klucel suspension starting 24 hrs after tumor inoculation; type: functional; conditions: route intraperitoneal; how it was run: as §4
Mus musculus [22] = test: Toxicity in female CDF1 mouse allografted with mouse P388 cells assessed as animal survival at 200 mg/kg, ip administered daily for 9 days as Klucel suspension starting 24 hrs after tumor inoculation; type: organism-based; set-up: dose 200 mg/kg, route intraperitoneal; conditions: in vivo; how it was run: as §6
P388 [23] = test: Antitumor activity against mouse P388 cells allografted in female BDF1 mouse assessed as disease cures by measuring 30-days host survival at 25 mg/kg, ip administered daily for 9 days as Klucel suspension starting 24 hrs after tumor inoculation relative to control; type: functional; conditions: route intraperitoneal; how it was run: as §1

## CC(=O)OCc1c(COC(C)=O)c(-c2ccccc2)n2c1CCC2
P388 [1]
  T/C: 125%
L1210 [2]
  Activity: -2.8 g
P388 [3]
  T/C: 126%
L1210 [4]
  T/C: 114%
P388 [5]
  Activity: -2 g
[6]
  EC50: > 100 µg/mL
P388 [7]
  T/C: 87%
P388 [8]
  Activity: -1.2 g
Mus musculus [9]
  Activity: Non-toxic
L1210 [10]
  Activity: -2.3 g
Mus musculus [11]
  Activity: Non-toxic
P388 [12]
  Activity: -6.1 g
P388 [13]
  T/C: 142%
Mus musculus [14]
  Activity: Non-toxic
P388 [15]
  T/C: 110%
P388 [16]
  T/C: 49%
Mus musculus [17]
  Activity: Non-toxic
Mus musculus [18]
  Activity: Toxic
L1210 [19]
  T/C: 107%
Mus musculus [20]
  Activity: Non-toxic
P388 [21]
  Activity: -0.3 g
Mus musculus [22]
  Activity: Toxic
P388 [23]
  T/C: 133%
